Source: ChEMBL document CHEMBL4425124, “Structure-Activity Relationship Studies on Tetrahydroisoquinoline Derivatives: [4'-(6,7-Dimethoxy-3,4-dihydro-1H-isoquinolin-2-ylmethyl)biphenyl-4-ol] (MC70) Conjugated through Flexible Alkyl Chains with Furazan Moieties Gives Rise to Potent and Selective Ligands of P-glycoprotein” (J Med Chem, 2016)

Experiments:
[1] = target: T1, ATP-dependent translocase ABCB1 (Homo sapiens, UniProt P08183); test: Inhibition of MDR1 (unknown origin) expressed in MDCK cells assessed as decrease in calcein-AM transport after 30 mins by fluorescence assay; assay type: cell-based
Procedure, shortened: (§1)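 MDCK-MDR1 or MDCK-MRP1 cells (50,000/well) grown to confluence overnight. Compounds in medium preincubated 30 min at 37 °C, then calcein-AM (2.5 μM final, in PBS) added for 30 min. Three ice-cold PBS washes; fluorescence read at ex 485/em 535 nm. Increase over untreated basal fluorescence fitted against log[dose] for EC50. Mean of three independent experiments, duplicate samples.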

MDCK [2] = test: Cytotoxicity against MDCK cells expressing MDR1 assessed as inhibition of cell proliferation at 1 uM after 24 hrs by MTT assay; assay type: ADME, cell-based, Canis lupus familiaris; conditions: dog
Procedure, shortened: (§2)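 MTT growth assay. 30000 cells/well seeded on day 1; drugs added on day 2 over 0.1–100 μM, with solvent (ethanol, DMSO) controls. After 24 or 48 h, MTT 0.5 mg/mL for 3 h at 37 °C. Formazan dissolved in DMSO, absorbance read at 570 and 630 nm.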

[3] = target: Multidrug resistance-associated protein 1 (Homo sapiens, UniProt P33527); test: Inhibition of MRP1 (unknown origin) expressed in MDCK cells assessed as decrease in calcein-AM transport at 10^-4 M after 30 mins by fluorescence assay; assay type: cell-based; conditions: 0.5 h, 100 µM; procedure, shortened: as §1
P-gp (ABCB1) = P-gp (ABCB1) (Homo sapiens, UniProt P08183); test: Substrate activity at p-gp in human Caco2 cells assessed as ratio of apparent permeability across basolateral to apical over apical to basolateral side at 100 uM after 120 mins by UV-Vis spectroscopy; assay type: ADME, cell-based; conditions: Caco-2
Procedure, shortened: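 Caco-2 monolayers cultured 21 days, with TEER checked before and after the experiment. Compounds at 100 μM in HBSS pH 7.4, applied apical or basolateral, 120 min at 37 °C after 30 min buffer preincubation. Acceptor concentration measured by UV–vis. Papp = [VA/(area×time)]×([drug]acceptor/[drug]initial), area 0.11 cm², 7200 s. Two independent experiments.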

[4] = target: T1, ATP-dependent translocase ABCB1; test: Activation of MDR1 (unknown origin) ATPase activity expressed in MDCK cells assessed as decrease in ATP level after 2 hrs by ATPlite assay; assay type: cell-based
Procedure, shortened: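 MDCK-MDR1 cells seeded at 2x10⁴/well, grown overnight at 37 °C, 5% CO₂, then exposed to test compounds in complete medium at varying concentrations for 2 h. Cells lysed, luciferase substrate added, 10 min dark adaptation, luminescence read as cellular ATP level. Mean of three independent experiments, duplicate samples.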

MCF7 = test: Cytotoxicity against human MCF7 cells assessed as inhibition of cell proliferation at 0.1 uM after 24 hrs by MTT assay; assay type: cell-based; conditions: mcf7, 24 h; procedure, shortened: as §2
MDCK [5] = test: Cytotoxicity against MDCK cells expressing MDR1 assessed as inhibition of cell proliferation at 0.1 uM after 48 hrs by MTT assay; assay type: ADME, cell-based, Canis lupus familiaris; conditions: dog; procedure, shortened: as §2
[6] = target: T2, Broad substrate specificity ATP-binding cassette transporter ABCG2 (Homo sapiens, UniProt Q9UNQ0); test: Inhibition of BCRP (unknown origin)
T2 sequence (Q9UNQ0 whole entry): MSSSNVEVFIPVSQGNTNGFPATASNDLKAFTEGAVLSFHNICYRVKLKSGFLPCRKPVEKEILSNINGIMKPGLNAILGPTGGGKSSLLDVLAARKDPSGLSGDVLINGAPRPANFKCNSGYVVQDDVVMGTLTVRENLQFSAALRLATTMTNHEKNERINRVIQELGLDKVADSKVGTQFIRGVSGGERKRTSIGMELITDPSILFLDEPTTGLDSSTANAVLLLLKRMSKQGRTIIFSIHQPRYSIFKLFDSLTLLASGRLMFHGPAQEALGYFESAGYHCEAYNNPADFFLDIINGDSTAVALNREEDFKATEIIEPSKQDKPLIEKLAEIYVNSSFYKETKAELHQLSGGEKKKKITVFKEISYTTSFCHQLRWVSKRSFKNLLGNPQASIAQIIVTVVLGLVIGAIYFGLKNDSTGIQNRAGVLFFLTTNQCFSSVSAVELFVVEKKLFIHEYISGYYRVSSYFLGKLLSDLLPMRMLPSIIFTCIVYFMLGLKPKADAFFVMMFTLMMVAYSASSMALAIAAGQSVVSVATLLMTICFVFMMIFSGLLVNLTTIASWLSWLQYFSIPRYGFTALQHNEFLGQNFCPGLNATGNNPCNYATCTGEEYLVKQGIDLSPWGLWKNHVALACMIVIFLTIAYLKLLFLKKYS

Chain of P-gp (ABCB1) (P08183 whole entry): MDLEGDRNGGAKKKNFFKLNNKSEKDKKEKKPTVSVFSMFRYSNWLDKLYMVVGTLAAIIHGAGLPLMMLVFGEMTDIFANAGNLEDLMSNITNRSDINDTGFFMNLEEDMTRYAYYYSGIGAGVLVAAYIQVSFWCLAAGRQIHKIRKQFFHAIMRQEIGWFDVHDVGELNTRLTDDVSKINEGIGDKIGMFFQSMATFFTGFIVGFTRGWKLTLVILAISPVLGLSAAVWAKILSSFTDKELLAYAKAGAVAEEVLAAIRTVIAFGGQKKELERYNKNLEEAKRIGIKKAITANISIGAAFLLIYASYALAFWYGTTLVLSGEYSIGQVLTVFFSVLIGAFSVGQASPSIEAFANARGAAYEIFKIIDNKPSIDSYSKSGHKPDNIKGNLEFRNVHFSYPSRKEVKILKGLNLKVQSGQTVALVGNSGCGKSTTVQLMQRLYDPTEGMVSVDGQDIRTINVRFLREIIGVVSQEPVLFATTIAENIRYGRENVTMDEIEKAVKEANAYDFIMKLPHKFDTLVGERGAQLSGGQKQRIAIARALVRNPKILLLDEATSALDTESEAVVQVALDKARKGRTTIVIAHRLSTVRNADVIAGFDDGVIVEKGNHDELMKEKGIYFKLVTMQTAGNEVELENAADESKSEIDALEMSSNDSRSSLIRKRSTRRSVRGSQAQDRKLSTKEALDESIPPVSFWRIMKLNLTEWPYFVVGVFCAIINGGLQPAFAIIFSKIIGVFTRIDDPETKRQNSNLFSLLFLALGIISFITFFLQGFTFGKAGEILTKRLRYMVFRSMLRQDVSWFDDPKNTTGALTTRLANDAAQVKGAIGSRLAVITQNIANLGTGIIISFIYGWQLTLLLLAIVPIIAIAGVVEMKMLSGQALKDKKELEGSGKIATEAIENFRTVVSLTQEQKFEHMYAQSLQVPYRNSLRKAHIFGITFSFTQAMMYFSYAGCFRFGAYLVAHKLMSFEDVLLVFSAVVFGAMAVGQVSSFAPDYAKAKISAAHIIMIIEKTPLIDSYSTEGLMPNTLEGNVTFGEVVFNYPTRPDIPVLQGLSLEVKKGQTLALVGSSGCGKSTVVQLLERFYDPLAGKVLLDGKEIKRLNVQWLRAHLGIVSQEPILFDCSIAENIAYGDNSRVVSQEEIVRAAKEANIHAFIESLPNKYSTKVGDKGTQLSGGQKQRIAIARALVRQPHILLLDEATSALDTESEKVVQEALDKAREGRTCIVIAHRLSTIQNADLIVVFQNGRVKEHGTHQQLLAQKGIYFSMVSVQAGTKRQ
T1 sequence (P08183 whole entry): as above
Chain of Multidrug resistance-associated protein 1 (P33527 whole entry): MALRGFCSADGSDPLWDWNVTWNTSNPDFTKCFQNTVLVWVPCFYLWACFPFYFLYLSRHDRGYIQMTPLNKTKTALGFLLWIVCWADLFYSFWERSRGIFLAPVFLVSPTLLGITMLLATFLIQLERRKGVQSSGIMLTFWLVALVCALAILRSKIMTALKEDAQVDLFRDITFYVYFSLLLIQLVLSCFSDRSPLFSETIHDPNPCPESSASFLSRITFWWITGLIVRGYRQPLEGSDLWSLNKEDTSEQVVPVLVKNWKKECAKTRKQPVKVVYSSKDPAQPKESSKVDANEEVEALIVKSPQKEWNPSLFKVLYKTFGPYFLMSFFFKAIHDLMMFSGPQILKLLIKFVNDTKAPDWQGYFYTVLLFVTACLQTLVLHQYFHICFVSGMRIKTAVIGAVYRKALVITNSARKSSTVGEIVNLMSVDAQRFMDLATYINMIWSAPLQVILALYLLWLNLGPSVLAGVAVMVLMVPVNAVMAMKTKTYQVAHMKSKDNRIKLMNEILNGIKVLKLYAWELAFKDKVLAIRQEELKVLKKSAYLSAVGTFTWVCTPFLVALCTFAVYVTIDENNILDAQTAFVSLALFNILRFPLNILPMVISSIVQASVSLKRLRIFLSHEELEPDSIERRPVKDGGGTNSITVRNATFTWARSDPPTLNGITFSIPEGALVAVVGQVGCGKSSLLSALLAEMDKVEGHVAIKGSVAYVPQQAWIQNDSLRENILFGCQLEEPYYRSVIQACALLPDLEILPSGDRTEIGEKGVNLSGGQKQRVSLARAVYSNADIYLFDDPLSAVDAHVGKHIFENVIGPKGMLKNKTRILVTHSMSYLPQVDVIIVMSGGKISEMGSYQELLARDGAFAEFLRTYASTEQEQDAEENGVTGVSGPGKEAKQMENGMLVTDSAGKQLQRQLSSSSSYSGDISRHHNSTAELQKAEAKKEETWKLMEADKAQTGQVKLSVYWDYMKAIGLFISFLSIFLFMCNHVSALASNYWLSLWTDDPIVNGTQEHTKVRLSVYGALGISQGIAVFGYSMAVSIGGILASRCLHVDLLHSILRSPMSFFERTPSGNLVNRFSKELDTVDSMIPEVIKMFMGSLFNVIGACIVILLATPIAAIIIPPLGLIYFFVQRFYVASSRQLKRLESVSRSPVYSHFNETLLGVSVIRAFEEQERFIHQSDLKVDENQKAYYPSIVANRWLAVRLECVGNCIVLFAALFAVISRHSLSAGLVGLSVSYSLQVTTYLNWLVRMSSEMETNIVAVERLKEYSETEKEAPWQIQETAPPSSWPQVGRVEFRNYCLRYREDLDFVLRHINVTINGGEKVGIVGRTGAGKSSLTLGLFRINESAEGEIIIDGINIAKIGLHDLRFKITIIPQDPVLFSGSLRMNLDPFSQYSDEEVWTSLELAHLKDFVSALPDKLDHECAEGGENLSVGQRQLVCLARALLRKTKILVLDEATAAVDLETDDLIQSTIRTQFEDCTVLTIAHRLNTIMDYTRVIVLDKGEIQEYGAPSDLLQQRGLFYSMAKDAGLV

| SMILES | EC50 [1] | inhibition (INH) [3] | efflux ratio at 2 h, 100 µM (P-gp (ABCB1)) | Activity [4] | Activity (MDCK [2]) | Activity (MCF7) | Activity (MDCK [5]) | EC50 [6] |
| --- | --- | --- | --- | --- | --- | --- | --- | --- |
| COc1cc2c(cc1OC)CN(Cc1ccc(-c3ccc(OCCOc4nonc4OC)cc3)cc1)CC2 | 0.0006 µM | Not Active | 3.2 | Active | Non-Toxic | Toxic | Toxic | > 100 µM |
| COc1cc2c(cc1OC)CN(Cc1ccc(-c3ccc(OCCCOc4nonc4OC)cc3)cc1)CC2 | 0.054 µM | Not Active | 3.2 | Not Active | – | – | – | – |
| COc1cc2c(cc1OC)CN(Cc1ccc(-c3ccc(OCCCOc4nonc4OCc4ccccc4)cc3)cc1)CC2 | 0.00097 µM | Not Active | 3 | Not Active | Non-Toxic | Toxic | Toxic | > 100 µM |
| COc1cc2c(cc1OC)CN(Cc1ccc(-c3ccc(OCCOc4nonc4C#N)cc3)cc1)CC2 | 1.2 µM | Not Active | 4.7 | Not Active | – | – | – | – |
| COc1cc2c(cc1OC)CN(Cc1ccc(-c3ccc(OCCOc4nonc4[S+]([O-])c4ccccc4)cc3)cc1)CC2 (configuration not stated) | 0.0009 µM | Not Active | 4.6 | Not Active | Non-Toxic | Toxic | Toxic | > 100 µM |
| COc1cc2c(cc1OC)CN(Cc1ccc(-c3ccc(OCCCOc4nonc4[S+]([O-])c4ccccc4)cc3)cc1)CC2 (configuration not stated) | 0.0013 µM | Not Active | 2.6 | Not Active | Non-Toxic | Toxic | Toxic | > 100 µM |

Second part, led by results:

| EC50 [1] | inhibition (INH) [3] | efflux ratio at 2 h, 100 µM (P-gp (ABCB1)) | Activity [4] | SMILES | Activity (MDCK [2]) | Activity (MCF7) | Activity (MDCK [5]) | EC50 [6] |
| --- | --- | --- | --- | --- | --- | --- | --- | --- |
| 0.35 µM | Not Active | 4 | Not Active | COc1cc2c(cc1OC)CN(Cc1ccc(-c3ccc(OCCCOc4nonc4C)cc3)cc1)CC2 | – | – | – | – |
| 1.18 µM | Not Active | 3.8 | Not Active | COc1cc2c(cc1OC)CN(Cc1ccc(-c3ccc(OCCCOc4nonc4Oc4ccccc4)cc3)cc1)CC2 | – | – | – | – |
| 1.05 µM | Not Active | 4.9 | Not Active | COc1cc2c(cc1OC)CN(Cc1ccc(-c3ccc(OCCCOc4nonc4C#N)cc3)cc1)CC2 | – | – | – | – |
| 0.38 µM | Not Active | 2.5 | Not Active | COc1cc2c(cc1OC)CN(Cc1ccc(-c3ccc(OCCCOc4nonc4S(=O)(=O)c4ccccc4)cc3)cc1)CC2 | – | – | – | – |
| 3.3 µM | Not Active | 20 | Not Active | COc1cc2c(cc1OC)CN(Cc1ccc(-c3ccc(OCCCOc4nonc4-c4ccccc4)cc3)cc1)CC2 | – | – | – | – |
| 0.29 µM | Not Active | 4.9 | Not Active | COc1cc2c(cc1OC)CN(Cc1ccc(-c3ccc(OCCOc4nonc4OCc4ccccc4)cc3)cc1)CC2 | – | – | – | – |
| 1.17 µM | Not Active | 4.7 | Not Active | COc1cc2c(cc1OC)CN(Cc1ccc(-c3ccc(OCCCOc4nonc4Sc4ccccc4)cc3)cc1)CC2 | – | – | – | – |
| 0.29 µM | Not Active | 3 | Not Active | COc1cc2c(cc1OC)CN(Cc1ccc(-c3ccc(OCCCCOc4nonc4OC)cc3)cc1)CC2 | – | – | – | – |
